Where “and” joins values, the source holds several entries; their conditions need not be identical. Equal entries are not always repeated.
System: U2OS
Test: Multiplex assay against U2OS
Format: toxicity, cell-based
Conditions: human
Method in brief: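 Imaging took place on a CQ1 microscope at 37°C and 5% CO2 once compound had been added to live cells stained at seeding with Hoechst33342, BioTracker Green Microtubule Cytoskeleton Dye, MitoTracker Red and Annexin V Alexa Fluor 680. CellPathfinder machine-learning gating classed cells as Hoechst high-intensity objects or normal cells, classed normal cells as having healthy, pyknosed or fragmented nuclei, and classed pyknosed cells as mitotic or apoptotic. Tubulin, mitochondrial-mass and membrane-permeability phenotypes are per cents of the healthy-nucleus cells.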

[1] = 12 h, 1 µM, compound concentration 1 uM
[2] = 12 h, 10 µM, compound concentration 10 uM
[3] = 24 h, 1 µM, compound concentration 1 uM
[4] = 24 h, 10 µM, compound concentration 10 uM
[5] = 48 h, 1 µM, compound concentration 1 uM
[6] = 48 h, 10 µM, compound concentration 10 uM

## Cc1nn(C)c2nc(NNC(=O)Nc3cc(Cl)nc(Cl)c3)cc(C(C)C)c12
[1]
  Population Apoptotic (%): 76% and 72%
  Population Fragmented Nuclei (%): 23% and 14%
  Population Healthy Nuclei (%): 66% and 76%
  Population Hoechst High Intensity Objects (%): 1% and 2%
  Population Membrane Permeable-Phenotype (%): 5% and 10%
  Population Mitochondria Different-Phenotype (%): 3% and 7%
  Population Mitotic Cells (%): 24% and 27%
  Population Normal (%): 98% and 97%
  Population Pyknosed Nuclei (%): 9% and 8%
  Population Tubulin-Different-Phenotype (%): 2% and 7%
  Total Cell Count: 268 and 131
[2]
  Population Apoptotic (%): 77% and 47%
  Population Fragmented Nuclei (%): 21% and 15%
  Population Healthy Nuclei (%): 56% and 63%
  Population Hoechst High Intensity Objects (%): 7% and 4%
  Population Membrane Permeable-Phenotype (%): 75% and 57%
  Population Mitochondria Different-Phenotype (%): 46% and 63%
  Population Mitotic Cells (%): 22% and 52%
  Population Normal (%): 92% and 95%
  Population Pyknosed Nuclei (%): 21%
  Population Tubulin-Different-Phenotype (%): 80% and 77%
  Total Cell Count: 222 and 104
[3]
  Population Apoptotic (%): 80% and 93%
  Population Fragmented Nuclei (%): 20% and 17%
  Population Healthy Nuclei (%): 71% and 73%
  Population Hoechst High Intensity Objects (%): 0% and 2%
  Population Membrane Permeable-Phenotype (%): 4% and 9%
  Population Mitochondria Different-Phenotype (%): 2% and 4%
  Population Normal (%): 99% and 97%
  Population Pyknosed Nuclei (%): 8% and 9%
  Population Tubulin-Different-Phenotype (%): 1% and 4%
  Total Cell Count: 328 and 168
[4]
  Population Apoptotic (%): 78% and 69%
  Population Fragmented Nuclei (%): 19% and 16%
  Population Healthy Nuclei (%): 49% and 61%
  Population Hoechst High Intensity Objects (%): 5% and 2%
  Population Membrane Permeable-Phenotype (%): 69% and 42%
  Population Mitochondria Different-Phenotype (%): 58% and 51%
  Population Mitotic Cells (%): 21% and 30%
  Population Normal (%): 94% and 97%
  Population Pyknosed Nuclei (%): 31% and 21%
  Population Tubulin-Different-Phenotype (%): 77% and 57%
  Total Cell Count: 218 and 110
[5]
  Population Apoptotic (%): 88% and 86%
  Population Fragmented Nuclei (%): 17% and 21%
  Population Healthy Nuclei (%): 75% and 65%
  Population Hoechst High Intensity Objects (%): 2% and 1%
  Population Membrane Permeable-Phenotype (%): 4% and 8%
  Population Mitochondria Different-Phenotype (%): 3% and 4%
  Population Mitotic Cells (%): 11% and 13%
  Population Normal (%): 97% and 98%
  Population Pyknosed Nuclei (%): 7% and 12%
  Population Tubulin-Different-Phenotype (%): 2% and 5%
  Total Cell Count: 504 and 247
[6]
  Population Apoptotic (%): 83% and 80%
  Population Fragmented Nuclei (%): 24%
  Population Healthy Nuclei (%): 43% and 48%
  Population Hoechst High Intensity Objects (%): 9% and 6%
  Population Membrane Permeable-Phenotype (%): 51%
  Population Mitochondria Different-Phenotype (%): 46% and 63%
  Population Mitotic Cells (%): 16% and 20%
  Population Normal (%): 90% and 93%
  Population Pyknosed Nuclei (%): 32% and 27%
  Population Tubulin-Different-Phenotype (%): 49% and 57%
  Total Cell Count: 244 and 115

## CC(/C=C1\SC(=S)N(CCCC(=O)Nc2ccc(C(=O)O)c(O)c2)C1=O)=C\c1ccccc1
[1]
  Population Apoptotic (%): 94% and 100%
  Population Fragmented Nuclei (%): 26% and 12%
  Population Healthy Nuclei (%): 64% and 80%
  Population Hoechst High Intensity Objects (%): 3% and 4%
  Population Membrane Permeable-Phenotype (%): 4% and 3%
  Population Mitochondria Different-Phenotype (%): 1% and 2%
  Population Mitotic Cells (%): 5% and 0%
  Population Normal (%): 96% and 95%
  Population Pyknosed Nuclei (%): 8% and 7%
  Population Tubulin-Different-Phenotype (%): 3% and 0%
  Total Cell Count: 205 and 133
[2]
  Population Apoptotic (%): 91% and 72%
  Population Fragmented Nuclei (%): 28% and 16%
  Population Healthy Nuclei (%): 61% and 72%
  Population Hoechst High Intensity Objects (%): 3% and 0%
  Population Membrane Permeable-Phenotype (%): 12% and 4%
  Population Mitochondria Different-Phenotype (%): 2% and 1%
  Population Normal (%): 96% and 100%
  Population Pyknosed Nuclei (%): 9% and 10%
  Population Tubulin-Different-Phenotype (%): 4% and 5%
  Total Cell Count: 241 and 101
[3]
  Population Apoptotic (%): 83% and 94%
  Population Fragmented Nuclei (%): 25% and 9%
  Population Healthy Nuclei (%): 64% and 79%
  Population Hoechst High Intensity Objects (%): 3% and 1%
  Population Membrane Permeable-Phenotype (%): 4% and 10%
  Population Mitochondria Different-Phenotype (%): 1%
  Population Normal (%): 96% and 98%
  Population Pyknosed Nuclei (%): 10%
  Population Tubulin-Different-Phenotype (%): 1%
  Total Cell Count: 247 and 177
[4]
  Population Apoptotic (%): 88% and 53%
  Population Fragmented Nuclei (%): 26% and 16%
  Population Healthy Nuclei (%): 64% and 72%
  Population Hoechst High Intensity Objects (%): 2% and 0%
  Population Membrane Permeable-Phenotype (%): 7%
  Population Mitochondria Different-Phenotype (%): 3% and 6%
  Population Normal (%): 97% and 100%
  Population Pyknosed Nuclei (%): 8% and 11%
  Population Tubulin-Different-Phenotype (%): 3% and 6%
  Total Cell Count: 298 and 111
[5]
  Population Apoptotic (%): 93% and 78%
  Population Fragmented Nuclei (%): 16% and 11%
  Population Healthy Nuclei (%): 74% and 79%
  Population Hoechst High Intensity Objects (%): 2% and 3%
  Population Membrane Permeable-Phenotype (%): 5% and 4%
  Population Mitochondria Different-Phenotype (%): 1% and 3%
  Population Normal (%): 97% and 96%
  Population Pyknosed Nuclei (%): 8% and 9%
  Population Tubulin-Different-Phenotype (%): 1% and 2%
  Total Cell Count: 368 and 253
[6]
  Population Apoptotic (%): 97% and 82%
  Population Fragmented Nuclei (%): 19% and 16%
  Population Healthy Nuclei (%): 68% and 73%
  Population Hoechst High Intensity Objects (%): 2% and 1%
  Population Membrane Permeable-Phenotype (%): 6% and 4%
  Population Mitochondria Different-Phenotype (%): 2% and 1%
  Population Normal (%): 97% and 98%
  Population Pyknosed Nuclei (%): 12% and 10%
  Population Tubulin-Different-Phenotype (%): 4% and 0%
  Total Cell Count: 396 and 170

## COc1cccc2c1c(NS(=O)(=O)c1ccc(Cl)s1)nn2Cc1cccc(CNC(=O)C(C)(C)O)c1
[1]
  Population Apoptotic (%): 86% and 81%
  Population Fragmented Nuclei (%): 23% and 29%
  Population Healthy Nuclei (%): 67% and 64%
  Population Hoechst High Intensity Objects (%): 3% and 6%
  Population Membrane Permeable-Phenotype (%): 4% and 7%
  Population Mitochondria Different-Phenotype (%): 1% and 3%
  Population Mitotic Cells (%): 13% and 18%
  Population Normal (%): 96% and 93%
  Population Pyknosed Nuclei (%): 9% and 5%
  Population Tubulin-Different-Phenotype (%): 1% and 6%
  Total Cell Count: 261 and 201
[2]
  Population Apoptotic (%): 76% and 83%
  Population Fragmented Nuclei (%): 26% and 25%
  Population Healthy Nuclei (%): 65% and 70%
  Population Hoechst High Intensity Objects (%): 1% and 5%
  Population Membrane Permeable-Phenotype (%): 6% and 8%
  Population Mitochondria Different-Phenotype (%): 2% and 3%
  Population Mitotic Cells (%): 23% and 16%
  Population Normal (%): 98% and 94%
  Population Pyknosed Nuclei (%): 8% and 4%
  Population Tubulin-Different-Phenotype (%): 4% and 2%
  Total Cell Count: 264 and 140
[3]
  Population Apoptotic (%): 96% and 90%
  Population Fragmented Nuclei (%): 20% and 28%
  Population Healthy Nuclei (%): 70% and 66%
  Population Hoechst High Intensity Objects (%): 1% and 5%
  Population Membrane Permeable-Phenotype (%): 5% and 8%
  Population Mitochondria Different-Phenotype (%): 1% and 3%
  Population Mitotic Cells (%): 3% and 9%
  Population Normal (%): 98% and 94%
  Population Pyknosed Nuclei (%): 8% and 4%
  Population Tubulin-Different-Phenotype (%): 3% and 6%
  Total Cell Count: 307 and 242
[4]
  Population Apoptotic (%): 90% and 88%
  Population Fragmented Nuclei (%): 25%
  Population Healthy Nuclei (%): 64% and 68%
  Population Hoechst High Intensity Objects (%): 1% and 5%
  Population Membrane Permeable-Phenotype (%): 5% and 8%
  Population Mitochondria Different-Phenotype (%): 3% and 4%
  Population Mitotic Cells (%): 10% and 11%
  Population Normal (%): 98% and 94%
  Population Pyknosed Nuclei (%): 10% and 5%
  Population Tubulin-Different-Phenotype (%): 2%
  Total Cell Count: 304 and 167
[5]
  Population Apoptotic (%): 95% and 74%
  Population Fragmented Nuclei (%): 14% and 22%
  Population Healthy Nuclei (%): 76% and 68%
  Population Hoechst High Intensity Objects (%): 1% and 7%
  Population Membrane Permeable-Phenotype (%): 4% and 5%
  Population Mitochondria Different-Phenotype (%): 1% and 4%
  Population Normal (%): 98% and 92%
  Population Pyknosed Nuclei (%): 9%
  Population Tubulin-Different-Phenotype (%): 2% and 5%
  Total Cell Count: 463 and 314
[6]
  Population Apoptotic (%): 93% and 100%
  Population Fragmented Nuclei (%): 20% and 22%
  Population Healthy Nuclei (%): 71%
  Population Hoechst High Intensity Objects (%): 2% and 3%
  Population Membrane Permeable-Phenotype (%): 5%
  Population Mitochondria Different-Phenotype (%): 2% and 3%
  Population Mitotic Cells (%): 6% and 0%
  Population Normal (%): 97% and 96%
  Population Pyknosed Nuclei (%): 8% and 5%
  Population Tubulin-Different-Phenotype (%): 3%
  Total Cell Count: 413 and 235

## CN1CCN(c2ccc(Nc3c4ccccc4nc4ccccc34)cc2)CC1.Cl.Cl.O
[1]
  Population Apoptotic (%): 100% and 87%
  Population Fragmented Nuclei (%): 25% and 23%
  Population Healthy Nuclei (%): 65% and 69%
  Population Hoechst High Intensity Objects (%): 0%
  Population Membrane Permeable-Phenotype (%): 19% and 14%
  Population Mitochondria Different-Phenotype (%): 7% and 13%
  Population Mitotic Cells (%): 0% and 12%
  Population Normal (%): 99% and 100%
  Population Pyknosed Nuclei (%): 8% and 7%
  Population Tubulin-Different-Phenotype (%): 17% and 13%
  Total Cell Count: 193 and 107
[2]
  Population Apoptotic (%): 93% and 100%
  Population Fragmented Nuclei (%): 54% and 62%
  Population Healthy Nuclei (%): 38% and 31%
  Population Hoechst High Intensity Objects (%): 0% and 2%
  Population Membrane Permeable-Phenotype (%): 65% and 70%
  Population Mitochondria Different-Phenotype (%): 95% and 100%
  Population Mitotic Cells (%): 6% and 0%
  Population Normal (%): 99% and 97%
  Population Pyknosed Nuclei (%): 7% and 6%
  Population Tubulin-Different-Phenotype (%): 82% and 85%
  Total Cell Count: 213 and 132
[3]
  Population Apoptotic (%): 92% and 100%
  Population Fragmented Nuclei (%): 28% and 29%
  Population Healthy Nuclei (%): 64% and 60%
  Population Hoechst High Intensity Objects (%): 1% and 4%
  Population Membrane Permeable-Phenotype (%): 10% and 5%
  Population Mitochondria Different-Phenotype (%): 6% and 12%
  Population Mitotic Cells (%): 7% and 0%
  Population Normal (%): 98% and 95%
  Population Pyknosed Nuclei (%): 6% and 10%
  Population Tubulin-Different-Phenotype (%): 7% and 6%
  Total Cell Count: 200 and 124
[4]
  Population Apoptotic (%): 100% and 90%
  Population Fragmented Nuclei (%): 46% and 69%
  Population Healthy Nuclei (%): 42% and 23%
  Population Hoechst High Intensity Objects (%): 4% and 10%
  Population Membrane Permeable-Phenotype (%): 85% and 96%
  Population Mitochondria Different-Phenotype (%): 96% and 100%
  Population Mitotic Cells (%): 0% and 10%
  Population Normal (%): 95% and 89%
  Population Pyknosed Nuclei (%): 11% and 7%
  Population Tubulin-Different-Phenotype (%): 90% and 100%
  Total Cell Count: 205 and 148
[5]
  Population Apoptotic (%): 87% and 100%
  Population Fragmented Nuclei (%): 36% and 40%
  Population Healthy Nuclei (%): 52% and 47%
  Population Hoechst High Intensity Objects (%): 4% and 5%
  Population Mitochondria Different-Phenotype (%): 4% and 7%
  Population Mitotic Cells (%): 12% and 0%
  Population Normal (%): 95% and 94%
  Population Pyknosed Nuclei (%): 10% and 12%
  Population Tubulin-Different-Phenotype (%): 3% and 9%
  Total Cell Count: 231 and 147
[6]
  Population Apoptotic (%): 96% and 100%
  Population Fragmented Nuclei (%): 53% and 76%
  Population Healthy Nuclei (%): 30% and 19%
  Population Hoechst High Intensity Objects (%): 18% and 15%
  Population Membrane Permeable-Phenotype (%): 91% and 100%
  Population Mitochondria Different-Phenotype (%): 90% and 96%
  Population Mitotic Cells (%): 3% and 0%
  Population Normal (%): 81% and 84%
  Population Tubulin-Different-Phenotype (%): 93% and 100%
  Total Cell Count: 243 and 173

From ChEMBL document CHEMBL5724801, “EUbOPEN Chemogenomics Library - Multiplex” (2024)
